From PubChem BioAssay
Hits are enriched below; roughly 7.2% of the tested compounds scored in any of these assays.
M1 antagonist – antagonists of rat M1 muscarinic receptor; Muscarinic acetylcholine receptor M1 (Rattus norvegicus), P08482; CHO-M1 cells, Fluo-4 calcium, ACh EC80 antagonist mode; active compounds read low; B-score at 10 µM; hit rate 3.4% among 64,000; AID 628, 2007;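 active means calcium fluorescence response, raw or row-and-column corrected B-score, differing from the plate sample mean either way at a set confidence level, mostly lower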
Target sequence (P08482 whole entry, looked up): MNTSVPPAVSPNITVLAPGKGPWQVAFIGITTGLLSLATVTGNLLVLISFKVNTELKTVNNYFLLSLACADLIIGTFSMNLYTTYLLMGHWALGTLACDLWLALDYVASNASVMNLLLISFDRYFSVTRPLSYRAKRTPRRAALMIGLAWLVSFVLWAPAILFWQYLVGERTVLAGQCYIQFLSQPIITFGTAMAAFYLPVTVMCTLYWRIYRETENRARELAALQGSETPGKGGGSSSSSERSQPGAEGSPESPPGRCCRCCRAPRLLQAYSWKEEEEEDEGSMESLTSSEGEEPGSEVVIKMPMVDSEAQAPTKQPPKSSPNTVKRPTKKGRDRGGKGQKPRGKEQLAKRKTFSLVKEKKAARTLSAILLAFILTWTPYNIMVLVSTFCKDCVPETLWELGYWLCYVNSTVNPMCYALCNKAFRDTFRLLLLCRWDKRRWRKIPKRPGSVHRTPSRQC
BAP1 inh – inhibitors of BAP1 deubiquitinase, primary screen, biochemical, Ub-AMC fluorescence, kinetic; Ubiquitin carboxyl-terminal hydrolase BAP1 (Homo sapiens), Q92560; recombinant BAP1, Ub-AMC hydrolysis fluorescence kinetic; active compounds read low; calls only at 20 µM; hit rate 0.48% among 72,000;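 active means activity remaining at or below 50% of control, provided the compound also passes the data quality filters; inactive means the rest, including low values that fail the filters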;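 further: 100% = DMSO wells rate and 0% = substrate alone blank rate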
HEK293 NFkB inh – inhibitors of PMA/ionomycin-induced NF-kB reporter, primary screen, antigen receptor NF-kB inhibitor project, cell-based, HEK-293 luciferase reporter, luminescence. AID 465, 2006. HEK-293 NF-kB luciferase reporter. inhibition, % at 3 µM. hit rate 0.21% among 62,000;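 active means inhibition above the mean of all tested compounds plus 3 SD, cut at about 40% in these data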;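 further: 0% = stimulated DMSO wells and 100% = 10 µM reference inhibitor 5653914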
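Material: HEK-293 cells with stable firefly luciferase reporter driven by four HIV NF-kB elements / Also added: PMA plus ionomycin mix as NF-kB-activating stimulus / Compound dosing: 3 µM once, 0.30% DMSO / Times: 1 h pretreatment, 16 h stimulation, 37 °C / Signal: luminescence / Evaluation: per-plate % inhibition versus controls / Benchmarks: DMSO and 10 µM reference inhibitor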
D1 allo mod – D1 CRE-luciferase signal change, two-sided – cell-based, HEK293 D1, dopamine EC30, D1 allosteric modulator project, primary screen. dopamine EC30 potentiation; actives deviate in either direction. B-score at 10 µM. hit rate 5.9% among 58,000. AID 641, 2007;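 active means luminescence count or its row- and column-corrected plate score outside the 99.7% band of the plate's sample wells, on either side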
hDAT+cocaine – changed hDAT dopamine uptake under cocaine IC80, either direction, primary screen, cocaine antagonist project, cell-based, LLC-PK1 hDAT, [14C]-dopamine uptake, MLSMR; Sodium-dependent dopamine transporter (Homo sapiens), Q01959; hit rate 1.3% among 110,000; LLC-PK1 hDAT cells, [14C]-dopamine uptake with cocaine IC80; actives deviate in either direction; B-score at 10 µM;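 active means Z score or B-score, a plate-position-corrected score, falls beyond the plate's 99.7% confidence bounds, in either direction; inactive means both scores lie inside the 99.7% bounds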;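 further: scored against the spread of the other compound wells on the same plate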
M1 ag – M1 muscarinic receptor agonists, primary screen, CHO-M1 cells, Fluo-4 calcium, agonist mode; hit rate 3% among 64,000; AID 626, 2007; Muscarinic acetylcholine receptor M1; Fluo-4 calcium fluorescence; active compounds read high; B-score at 10 µM;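 active means fluorescence rise, raw or as B-score row- and column-corrected plate score, outside the 99.7% band of its plate's samples, either direction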
M1 antag confirm – rat M1 muscarinic receptor antagonists, confirmation, CHO cells, Fluo-4 calcium, duplicate. shares compounds with M1 antagonist. ACh EC80 antagonism; active compounds read low. calcium response (max-min fluorescence) at 10 µM. hit rate 43% among 1,700;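 active means calcium response below the same-plate mean of wells given acetylcholine alone at its 80%-effect dose, minus 3 SD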;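 further: raw fluorescence intensity difference in arbitrary instrument units and not normalized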
mGluR4 antag – human mGluR4 response to M1 antagonist hits, M1 allosteric modulator project, cell-based, antagonist mode, secondary assay 1; CHO-mGluR4 calcium flux, Fluo-4 fluorescence, glutamate EC80; active compounds read low; hit rate 0.9% among 1,700; shares compounds with M1 antagonist; fluorescence response (max-min) at 10 µM; AID 678, 2007;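 active means fluorescence response below the plate's average for near-maximal glutamate wells, less 3 SD of those wells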;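 further: raw unnormalized fluorescence span taken in the window right after glutamate addition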
D1 PAM confirm – D1 receptor positive allosteric modulators, retest, confirmation, cell-based, HEK293 D1, CRE-luciferase, duplicate; shares compounds with D1 allo mod; luminescence at 10 µM; AID 642, 2007; hit rate 88% among 2,200; dopamine EC30 potentiation; active compounds read high;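 active means luminescence in either of two replicates above the same-plate mean plus 3 SD of the low-dose dopamine control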
D1 ag no DA – D1 receptor agonism without dopamine, confirmation, mechanism study for D1 allosteric modulator project, cell-based, HEK293 D1, CRE-luciferase, secondary assay 1 | luminescence, no dopamine; active compounds read high | luminescence at 10 µM | shares compounds with D1 allo mod | AID 646, 2007 | hit rate 0.8% among 1,900; in the data active means luminescence above about 3900
Isoprot counter – alters isoproterenol CRE-luciferase response in HEK293 cells; HEK293 D1 CRE-luciferase, isoproterenol EC30 counter-screen; hit rate 63% among 2,200; calls only at 10 µM; shares compounds with D1 allo mod;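 active means luminescence in either replicate above plate mean of wells with a partly effective reference agonist dose plus 3 SD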;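 further: isoproterenol raises cAMP through native beta-adrenoceptor Gs so signal bypasses D1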
The depositor's hits bear a star; i = inactive; nt = not tested or not shown; + = active, no number.

SMILES	M1 antagonist	BAP1 inh	HEK293 NFkB inh	D1 allo mod	hDAT+cocaine	M1 ag	M1 antag confirm	mGluR4 antag	D1 PAM confirm	D1 ag no DA	Isoprot counter
O=C(CSc1nnc(-c2ccco2)n1Cc1ccccc1)c1ccccc1	-2*	i	-8	0.76	3.4*	0.049	515	226	nt	nt	nt
O=C(CSc1nc2ccccc2[nH]1)c1ccc2c(c1)OCO2	-0.66	i	2	-0.13	0.38	-1.5	nt	nt	nt	nt	nt
Cc1ccc(-n2ncc(C#N)c2/N=C/N2CCCCCC2)cc1	-2*	i	12	20*	0.46	0.5	560*	196	17800*	1536	+
CCSc1nc2ccccc2n1Cc1nc(N)nc(N(C)C)n1	0.41	i	25	5.2*	0.62	-0.9	nt	nt	10584*	nt	+
CCCN1Cc2cccc(C(=O)NC3CCCC3)c2C1=O	0.61	i	24	12*	0.88	-0.15	nt	nt	16648*	1612	+
O=C(NC1CCN(Cc2ccccc2)CC1)C1CCN(c2nnc(-n3cccc3)s2)CC1	-1.3*	i	22	-0.94	0.81	-0.65	278*	241	nt	nt	nt
COc1cccc(C(=O)Oc2ccc(N3C(=O)C4CCCCC4C3=O)cc2)c1 (centres undefined)	nt	i	nt	nt	nt	nt	nt	nt	nt	nt	nt
CN(c1ccccc1)S(C)(=O)=O	nt	i	nt	nt	nt	nt	nt	nt	nt	nt	nt
O=C1c2ccc(Oc3cccc([N+](=O)[O-])c3)cc2C(=O)N1c1ccc(O)cc1	nt	i	nt	nt	nt	nt	nt	nt	nt	nt	nt
CCN(C#N)c1nc(NC(C)C)nc(NC(C)C)n1	-3.5*	i	21	9.7*	0.0098	0.43	607	246	22184*	1544	+
N#CC1=C(N)Oc2n[nH]c(-c3cccs3)c2C1C1CCCCC1 (centres undefined)	nt	nt	nt	nt	-0.22	nt	nt	nt	nt	nt	nt
CCOC(=O)C1CCN(S(=O)(=O)c2cc(Br)cc3c2N(C(C)=O)C(C)C3)CC1 (centres undefined)	-2.3*	nt	9	4.6*	0.52	0.43	519	200	8392*	1388	+
CCN(Cc1ccccc1)CC(O)COc1ccccc1 (centres undefined)	nt	nt	nt	nt	-0.048	nt	nt	nt	nt	nt	nt
COc1ccc(NC(=O)C2CCCN2c2ccc(OC)c(OC)c2)cc1OC (centres undefined)	0.3	nt	15	6*	-0.71	0.042	nt	nt	15612*	1544	+
CCOC(=O)c1[nH]c2ccc(Br)cc2c1NC(=O)CCN1CCCCC1	-15*	i	17	-0.75	-0.68	-0.58	25*	143*	nt	nt	nt
COc1ccc(C=NC2=NN(c3cccc(C(F)(F)F)c3)CC2)cc1	nt	i	nt	nt	nt	nt	nt	nt	nt	nt	nt
Oc1ccc(-c2nc(-c3ccc(O)c(O)c3)cs2)cc1	nt	i	18	6.7*	-0.13	nt	nt	nt	7572*	2480	+
CC(Cl)=CCN1C(=O)C(=O)c2cccc(C)c21	nt	i	nt	nt	nt	nt	nt	nt	nt	nt	nt
O=C(Nc1ccc(NC(=O)c2ccc(-c3cccc([N+](=O)[O-])c3)o2)cc1)c1ccco1	nt	i	nt	nt	nt	nt	nt	nt	nt	nt	nt
Cc1cccc(-c2nnc(SCc3ccccc3)o2)c1	nt	nt	nt	nt	1.4	nt	nt	nt	nt	nt	nt
COc1ccc(CN2CCN(S(=O)(=O)c3ccc(NC(C)=O)cc3)CC2)cc1OC	-2.7*	i	17	5.2*	-0.12	-1.5	529	212	15368*	1544	+
C=CCSc1nnc2n(-c3ccccc3OC)c(=O)c3c4c(sc3n12)CCC4	0.031	i	nt	5.7*	1.6	0.33	nt	nt	11688*	1704	i
Cc1ccc(NC(=O)Cn2c3ccccc3c(=O)c3ccccc32)cc1C	nt	i	nt	nt	nt	nt	nt	nt	nt	nt	nt
COc1ccc(/C(N)=C/C(=O)C(C)(C)C)cc1	-3.5*	i	8	nt	0.0077	-0.57	554	216	nt	nt	nt
O=C(O)CCn1nnc(-c2cccs2)n1	0.11	i	7	0.1	0.49	-0.32	nt	nt	nt	nt	nt
SMILES	M1 antagonist	BAP1 inh	HEK293 NFkB inh	D1 allo mod	hDAT+cocaine	M1 ag	M1 antag confirm	mGluR4 antag	D1 PAM confirm	D1 ag no DA	Isoprot counter
CCC(=O)Nc1nn(C)c2nc3c(C)cccc3cc12	1.1	i	20	-0.3	0.16	0.64	nt	nt	nt	nt	nt
CCOC(=O)c1c(-c2cccs2)csc1NC(=O)CSc1ncn[nH]1	-2.7*	i	16	3.3*	-0.79	-0.39	621	235	11080*	2064	i
CCn1nnnc1NCc1ccc(N2CCCC2)cc1	-17*	i	14	-0.21	-0.39	-1.2	503*	215	nt	nt	nt
CC(=O)Nc1ccc(S(=O)(=O)Nc2ccc(C(=O)c3ccccc3)cc2)cc1	nt	i	nt	nt	nt	nt	nt	nt	nt	nt	nt
O=C1CC(N2CCN(Cc3ccc4c(c3)OCO4)CC2)C(=O)N1CCc1ccccc1 (centres undefined)	-1.2*	i	4	2.5*	1.8	-2.5	482	220	4952	960	i
O=C1C2C3c4ccccc4C(CO)(c4ccccc43)C2C(=O)N1c1ccc([N+](=O)[O-])cc1 (centres undefined)	nt	i	nt	nt	nt	nt	nt	nt	nt	nt	nt
CC(C)OC(=O)CSc1nnc(-c2cnccn2)n1-c1ccccc1	0.041	i	2	5.1*	0.13	-1.2	nt	nt	7372*	1596	i
COCCCNC(=O)C1c2ccccc2Oc2ccccc21	nt	i	nt	nt	nt	nt	nt	nt	nt	nt	nt
